Laboratory results taken from ChEMBL document CHEMBL4359929, “Piperidine and piperazine inhibitors of fatty acid amide hydrolase targeting excitotoxic pathology” (Bioorg Med Chem, 2019).
Calls of active or inactive are those of the source. The calls are words filed in the database; no cut-off is given here.

How the values were obtained:
[1] = target: T1, Fatty-acid amide hydrolase 1 (Homo sapiens, UniProt O00519); assay: Inhibition of human recombinant MBP-tagged FAAH expressed in Escherichia coli cells using AAMCA as substrate incubated for 15 mins followed by substrate addition and measured after every 20 mins for 4 hrs by fluorescence based assay
T1 sequence (O00519 whole entry): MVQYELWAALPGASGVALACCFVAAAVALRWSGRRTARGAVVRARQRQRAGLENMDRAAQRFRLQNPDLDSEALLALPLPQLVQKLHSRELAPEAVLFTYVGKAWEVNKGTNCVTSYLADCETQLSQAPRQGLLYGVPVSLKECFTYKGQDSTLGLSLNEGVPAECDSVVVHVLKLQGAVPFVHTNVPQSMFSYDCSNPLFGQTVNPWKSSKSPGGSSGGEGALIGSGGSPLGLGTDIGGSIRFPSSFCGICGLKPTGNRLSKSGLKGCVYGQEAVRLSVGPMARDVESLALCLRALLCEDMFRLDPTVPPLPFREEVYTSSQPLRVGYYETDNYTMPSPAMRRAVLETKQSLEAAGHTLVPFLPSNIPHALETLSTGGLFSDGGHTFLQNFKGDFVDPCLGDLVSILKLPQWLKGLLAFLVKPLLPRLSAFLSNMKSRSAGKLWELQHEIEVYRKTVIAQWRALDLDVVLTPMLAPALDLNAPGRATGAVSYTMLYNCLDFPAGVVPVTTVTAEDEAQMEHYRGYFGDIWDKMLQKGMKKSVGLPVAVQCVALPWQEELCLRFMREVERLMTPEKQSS
How it was run: (§1)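 Fluorescent enzyme assay in throughput format. Human recombinant FAAH or purified rat FAAH used arachidonoyl 7-amino-4-methylcoumarin amide as substrate; human recombinant MGL was run by a similar fluorometric procedure.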

[2] = target: T2, Fatty-acid amide hydrolase 1 (Rattus norvegicus, UniProt P97612); assay: Inhibition of rat recombinant His/GST-tagged FAAH expressed in Escherichia coli cells using AAMCA as substrate incubated for 15 mins followed by substrate addition and measured after every 20 mins for 4 hrs by fluorescence based assay; how it was run: as §1
T2 sequence (P97612 whole entry): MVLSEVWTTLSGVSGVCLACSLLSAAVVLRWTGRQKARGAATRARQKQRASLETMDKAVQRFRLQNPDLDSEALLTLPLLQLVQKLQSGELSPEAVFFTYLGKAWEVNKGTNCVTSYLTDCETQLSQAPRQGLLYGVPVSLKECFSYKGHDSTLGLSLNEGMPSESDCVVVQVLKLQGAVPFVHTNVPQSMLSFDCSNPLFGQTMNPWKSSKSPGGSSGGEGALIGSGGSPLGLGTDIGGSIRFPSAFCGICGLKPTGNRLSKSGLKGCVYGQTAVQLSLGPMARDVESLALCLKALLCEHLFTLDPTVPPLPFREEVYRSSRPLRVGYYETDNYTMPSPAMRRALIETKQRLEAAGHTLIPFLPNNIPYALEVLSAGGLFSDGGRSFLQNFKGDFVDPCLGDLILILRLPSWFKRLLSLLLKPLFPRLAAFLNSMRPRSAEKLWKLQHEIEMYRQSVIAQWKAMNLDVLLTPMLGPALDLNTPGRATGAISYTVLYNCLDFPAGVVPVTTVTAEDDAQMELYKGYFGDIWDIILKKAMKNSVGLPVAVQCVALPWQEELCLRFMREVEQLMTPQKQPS

Monoglyceride lipase = target: T3, Monoglyceride lipase (Homo sapiens, UniProt Q99685); assay: Inhibition of human recombinant His-tagged MGL expressed in Escherichia coli BL21 DE3 cells using AHMMCE as substrate preincubated with enzyme for 15 mins followed by substrate addition and measured after every 15 mins for 3 hrs by fluorescence based assay; how it was run: as §1
T3 sequence (Q99685 whole entry): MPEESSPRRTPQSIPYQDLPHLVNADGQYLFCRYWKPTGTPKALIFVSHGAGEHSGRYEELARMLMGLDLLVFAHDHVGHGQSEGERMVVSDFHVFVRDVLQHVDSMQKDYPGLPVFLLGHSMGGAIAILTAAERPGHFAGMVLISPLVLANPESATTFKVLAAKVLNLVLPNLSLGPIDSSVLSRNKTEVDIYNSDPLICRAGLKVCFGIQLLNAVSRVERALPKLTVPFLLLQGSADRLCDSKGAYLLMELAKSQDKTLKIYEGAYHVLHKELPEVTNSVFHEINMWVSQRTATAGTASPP

[3] = Stability in human liver microsomes assessed as half life; format: ADME, Microsome
How it was run: (§2)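 Stability assessed as half-life in human, rat and mouse plasma and gastric fluid, and in human, rat and mouse liver microsomal preparations.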

[4] = Stability in rat liver microsomes assessed as half life; format: ADME, Microsome; how it was run: as §2
[5] = Stability in mouse liver microsomes assessed as half life; format: ADME, Microsome; how it was run: as §2
[6] = Stability in human plasma assessed as half life; format: ADME, cell-free; how it was run: as §2
[7] = Stability in rat plasma assessed as half life; format: ADME, cell-free; how it was run: as §2
[8] = Stability in mouse plasma assessed as half life; format: ADME, cell-free; how it was run: as §2
[9] = Stability in human gastric fluid assessed as half life; format: ADME, tissue-based, Gastric juice; how it was run: as §2
[10] = Stability in rat gastric fluid assessed as half life; format: ADME, tissue-based, Gastric juice; how it was run: as §2
[11] = Stability in mouse gastric fluid assessed as half life; format: ADME, tissue-based, Gastric juice; how it was run: as §2
[12] = Drug concentration in plasma (unknown origin) at 2 mg/kg, iv measured after 15 mins; format: ADME, organism-based
How it was run: (§3)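 Cassette pharmacokinetics: compounds given together at 2 mg/kg iv; brain and plasma levels (µg/mL) measured at 15 min.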

[13] = Drug concentration in brain (unknown origin) at 2 mg/kg, iv measured after 15 mins; format: ADME, organism-based; conditions: read-out: Ct; how it was run: as §3
Homo sapiens [14] = organism: Homo sapiens; assay: Selectivity ratio of IC50 for human recombinant His-tagged MGL expressed in Escherichia coli BL21 DE3 cells to IC50 for human recombinant MBP-tagged FAAH expressed in Escherichia coli cells by fluorescence based assay
Homo sapiens [15] = organism: Homo sapiens; assay: Selectivity ratio of IC50 for human full length ABHD6 expressed in Escherichia coli cells to IC50 for human recombinant MBP-tagged FAAH expressed in Escherichia coli cells by fluorescence based assay
[16] = target: Cannabinoid receptor 1 (Rattus norvegicus) (UniProt P20272); assay: Displacement of [3H]CP55940 from CB1 receptor in rat brain by competition-equilibrium binding analysis; format: tissue-based
How it was run: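 Rat brain membranes as CB1 source; competition-equilibrium binding against [3H]CP-55,940.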
Target sequence in this assay (P20272 whole entry): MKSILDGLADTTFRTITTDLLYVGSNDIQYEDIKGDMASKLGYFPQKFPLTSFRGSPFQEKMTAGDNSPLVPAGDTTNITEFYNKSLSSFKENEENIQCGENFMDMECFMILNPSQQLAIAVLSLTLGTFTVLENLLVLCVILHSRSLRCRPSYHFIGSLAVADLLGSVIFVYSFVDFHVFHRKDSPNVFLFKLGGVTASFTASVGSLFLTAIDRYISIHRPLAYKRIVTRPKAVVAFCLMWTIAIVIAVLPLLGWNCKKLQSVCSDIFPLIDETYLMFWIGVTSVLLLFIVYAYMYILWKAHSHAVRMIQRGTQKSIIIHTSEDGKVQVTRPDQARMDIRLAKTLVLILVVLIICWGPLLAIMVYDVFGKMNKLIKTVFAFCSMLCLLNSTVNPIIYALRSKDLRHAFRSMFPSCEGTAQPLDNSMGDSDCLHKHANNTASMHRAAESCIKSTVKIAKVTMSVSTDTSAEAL

[17] = target: Cannabinoid receptor 2 (Mus musculus) (UniProt P47936); assay: Displacement of [3H]CP55940 from mouse CB2 receptor expressed in HEK293 cells by competition-equilibrium binding analysis; format: cell-based
How it was run: (§4)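 HEK293 cell membranes expressing mouse or human CB2; competition-equilibrium binding against [3H]CP-55,940.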

[18] = target: Cannabinoid receptor 2 (Homo sapiens) (UniProt P34972); assay: Displacement of [3H]CP55940 from human CB2 receptor expressed in HEK293 cells by competition-equilibrium binding analysis; format: cell-based; how it was run: as §4
[19] = Selectivity ratio of IC50 for human recombinant His-tagged MGL expressed in Escherichia coli BL21 DE3 cells to IC50 for rat recombinant His/GST-tagged FAAH expressed in Escherichia coli cells by fluorescence based assay
[20] = Selectivity ratio of IC50 for human full length ABHD6 expressed in Escherichia coli cells to IC50 for rat recombinant His/GST-tagged FAAH expressed in Escherichia coli cells by fluorescence based assay
[21] = target: Cannabinoid receptor 1 (Rattus norvegicus) (UniProt P20272); assay: Displacement of [3H]CP55940 from CB1 receptor in rat brain by competition-equilibrium binding analysis
Target sequence in this assay (P20272 whole entry, looked up): as the sequence (P20272 whole entry) above

[22] = target: T4, Fatty-acid amide hydrolase 1 (Homo sapiens) (UniProt O00519); assay: Inhibition of human recombinant MBP-tagged FAAH expressed in Escherichia coli cells at 1 uM using AAMCA as substrate incubated for 15 mins followed by substrate addition and measured after every 20 mins for 4 hrs by fluorescence based assay relative to control
T4 sequence (whole entry): T1 sequence (O00519 whole entry)
How it was run: (§5)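 Fluorescent FAAH assay with arachidonoyl 7-amino-4-methylcoumarin amide as substrate; compound tested at a single concentration of 1 µM; percent inhibition reported.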

[23] = target: T5, Fatty-acid amide hydrolase 1 (Rattus norvegicus) (UniProt P97612); assay: Inhibition of rat recombinant His/GST-tagged FAAH expressed in Escherichia coli cells at 1 uM using AAMCA as substrate incubated for 15 mins followed by substrate addition and measured after every 20 mins for 4 hrs by fluorescence based assay relative to control; how it was run: as §5
T5 sequence (whole entry): T2 sequence (P97612 whole entry)

[24] = target: T6, Monoglyceride lipase (Homo sapiens) (UniProt Q99685); conditions: at 1 µM
T6 sequence (whole entry): T3 sequence (Q99685 whole entry)

[25] = Ratio of IC50 for rat recombinant His/GST-tagged FAAH expressed in Escherichia coli cells to IC50 for human recombinant MBP-tagged FAAH expressed in Escherichia coli cells by fluorescence based assay

Chain of Cannabinoid receptor 2 (Homo sapiens) (P34972 whole entry): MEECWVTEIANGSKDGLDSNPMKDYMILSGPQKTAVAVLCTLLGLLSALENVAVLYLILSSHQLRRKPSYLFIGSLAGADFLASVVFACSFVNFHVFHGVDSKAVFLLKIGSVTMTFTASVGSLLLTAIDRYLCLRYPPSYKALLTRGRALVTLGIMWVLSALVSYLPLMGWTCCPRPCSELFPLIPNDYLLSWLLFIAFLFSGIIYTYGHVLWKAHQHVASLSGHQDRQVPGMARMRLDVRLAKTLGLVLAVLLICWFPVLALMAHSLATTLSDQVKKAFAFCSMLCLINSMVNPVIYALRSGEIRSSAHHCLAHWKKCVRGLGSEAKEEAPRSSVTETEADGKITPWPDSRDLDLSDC
Chain of Cannabinoid receptor 2 (Mus musculus) (P47936 whole entry): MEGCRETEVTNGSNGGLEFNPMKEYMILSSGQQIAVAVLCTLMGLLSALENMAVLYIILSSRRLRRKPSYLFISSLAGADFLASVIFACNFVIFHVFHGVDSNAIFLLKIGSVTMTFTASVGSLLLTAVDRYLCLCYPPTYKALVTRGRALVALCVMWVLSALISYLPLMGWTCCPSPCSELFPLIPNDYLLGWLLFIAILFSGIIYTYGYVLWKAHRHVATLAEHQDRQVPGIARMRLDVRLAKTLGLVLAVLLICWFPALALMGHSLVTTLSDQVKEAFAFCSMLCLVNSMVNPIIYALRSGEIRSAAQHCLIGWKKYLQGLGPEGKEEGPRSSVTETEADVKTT

Compound | IC50 [1] | IC50 [2] | IC50 (Monoglyceride lipase) | half-life [3] | half-life [4] | half-life [5] | half-life [6] | half-life [7] | half-life [8] | half-life [9] | half-life [10] | half-life [11] | Ratio IC50 (Homo sapiens [14]) | Ratio IC50 (Homo sapiens [15]) | Activity [16] | Activity [17] | Activity [18] | Ratio IC50 [19] | Ratio IC50 [20] | Activity [21] | other results
O=C(Oc1cccc(N2CCS(=O)(=O)CC2)c1)N1CCC(c2ccc(OCCF)cc2)CC1 | 21.2 nM | 5.5 nM | > 1000 nM | 15 to 25 min | 15 to 25 min | 15 to 25 min | > 60 min | > 60 min | > 60 min | > 60 min | > 60 min | > 60 min | > 1000 | > 1000 | inactive | inactive | inactive | > 1000 | > 1000 | inactive | concentration at 0.25 h [12]: 388 ng/mL; concentration at 0.25 h [13]: 909 ng/mL
O=C(Oc1cccc(N2CCOCC2)c1)N1CCC(c2ccc(F)cc2)CC1 | 16.3 nM | 2.93 nM | > 1000 nM | 15 to 25 min | 15 to 25 min | 15 to 25 min | > 60 min | > 60 min | > 60 min | > 60 min | > 60 min | > 60 min | > 1000 | > 1000 | inactive | inactive | inactive | > 1000 | > 1000 | inactive | concentration at 0.25 h [12]: 506 ng/mL; concentration at 0.25 h [13]: 508 ng/mL
O=C(Nc1cccc(N2CCS(=O)(=O)CC2)c1)N1CCN(c2ccccc2)CC1 | – | – | – | – | – | – | – | – | – | – | – | – | – | – | inactive | inactive | inactive | – | – | inactive | inhibition [22]: inactive; inhibition [23]: inactive; inhibition [24]: inactive
O=C(Oc1cccc(N2CCS(=O)(=O)CC2)c1)N1CCC(c2ccc(F)cc2)CC1 | 10 nM | 2.3 nM | > 1000 nM | 15 to 25 min | 15 to 25 min | 15 to 25 min | > 60 min | > 60 min | > 60 min | > 60 min | > 60 min | > 60 min | > 1000 | > 1000 | inactive | inactive | inactive | > 1000 | > 1000 | inactive | concentration at 0.25 h [12]: 474 ng/mL; concentration at 0.25 h [13]: 1230 ng/mL
CN(C)c1ccc(C2CCN(C(=O)Oc3cccc(N4CCS(=O)(=O)CC4)c3)CC2)cc1 | 2.4 nM | 6.9 nM | > 1000 nM | 15 to 25 min | 15 to 25 min | 15 to 25 min | > 60 min | > 60 min | > 60 min | > 60 min | > 60 min | > 60 min | > 1000 | > 1000 | inactive | inactive | inactive | > 1000 | > 1000 | inactive | Ratio IC50 [25]: 2 to 3; concentration at 0.25 h [12]: 746 ng/mL; concentration at 0.25 h [13]: 1110 ng/mL
O=C(Oc1cccc(N2CCS(=O)(=O)CC2)c1)N1CCC(c2ccc(N3CCCC3)cc2)CC1 | 3.5 nM | 6.3 nM | > 1000 nM | 15 to 25 min | 15 to 25 min | 15 to 25 min | > 60 min | > 60 min | > 60 min | > 60 min | > 60 min | > 60 min | > 1000 | > 1000 | inactive | inactive | inactive | > 1000 | > 1000 | inactive | Ratio IC50 [25]: 2 to 3
O=C(Nc1cccc(N2CCS(=O)(=O)CC2)c1)N1CCC(c2ccccc2)CC1 | – | – | – | – | – | – | – | – | – | – | – | – | – | – | inactive | inactive | inactive | – | – | inactive | inhibition [22]: inactive; inhibition [23]: inactive; inhibition [24]: inactive
